The source made the active and inactive calls.
Assays:
Type in all cases: functional
Enterococcus faecium = assay: Antimicrobial activity against Enterococcus faecium assessed as inhibition of microbial growth after 24 hrs
Summary of the method: (§1)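 Broth microdilution against multidrug-resistant clinical ESKAPE isolates. Overnight cultures (TSB for Gram-positives, LB for Gram-negatives) diluted 1:1000 in fresh medium, compound in DMF (≤2.0% DMF) added at decreasing concentrations, 37°C.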

Staphylococcus aureus = assay: Antimicrobial activity against Staphylococcus aureus assessed as inhibition of microbial growth after 24 hrs; summary of the method: as §1
Klebsiella pneumoniae = assay: Antimicrobial activity against Klebsiella pneumoniae assessed as inhibition of microbial growth after 24 hrs; summary of the method: as §1
Acinetobacter baumannii = assay: Antimicrobial activity against Acinetobacter baumannii assessed as inhibition of microbial growth after 24 hrs; summary of the method: as §1
Pseudomonas aeruginosa = assay: Antimicrobial activity against Pseudomonas aeruginosa assessed as inhibition of microbial growth after 24 hrs; summary of the method: as §1
Enterobacter cloacae = assay: Antimicrobial activity against Enterobacter cloacae assessed as inhibition of microbial growth after 24 hrs; summary of the method: as §1

Measured: MIC

CCC[C@@H]1CN(CCCC[C@H]2CNC(=N)N2CC2CCC(C)CC2)C(=N)N1CCc1cccc(C)c1 (stereo not given in full)
inactive: all assays above

CC[C@H](C)[C@H]1CN(CCCC[C@H]2CNC(=N)N2CC2CCC(C)CC2)C(=N)N1 (stereo not given in full)
inactive: all assays above

CCCCCCCN1C(=N)NC[C@@H]1CCCCN1C[C@@H](CCC)NC1=N
inactive: all assays above

CCCCCCCN1C(=N)NC[C@@H]1CCCCN1CCN(CC(C)CC)C1=N (stereo not given in full)
inactive: all assays above

CC[C@H](C)[C@H]1CN(CCCC[C@H]2CNC(=N)N2CC2CCC(C)CC2)C(=N)N1CCc1cccc(C)c1 (stereo not given in full)
inactive: all assays above

N=C1NCCN1CCCC[C@H]1CNC(=N)N1CC1CCCCC1
inactive: all assays above

CC[C@H](C)[C@H]1CN(CCCC[C@H]2CNC(=N)N2CC2CCCCC2)C(=N)N1
inactive: all assays above

CCCCCCCN1C(=N)NC[C@@H]1CCCCN1CCN(CCc2cccc(C)c2)C1=N
inactive: all assays above

CC1CCC(CN2C(=N)NC[C@@H]2CCCCN2CCNC2=N)CC1 (stereo not given in full)
inactive: all assays above

CCC(C)CN1C(=N)N(CCCC[C@H]2CNC(=N)N2CC2CCCCC2)C[C@@H]1[C@@H](C)CC (stereo not given in full)
inactive: all assays above

CCC[C@@H]1CN(CCCC[C@H]2CNC(=N)N2CC2CCCCC2)C(=N)N1CCc1cccc(C)c1
inactive: all assays above

CCC[C@@H]1CN(CCCC[C@H]2CNC(=N)N2CC2CCC(C)CC2)C(=N)N1CC(C)CC (stereo not given in full)
inactive: all assays above

CCC[C@@H]1CN(CCCC[C@H]2CNC(=N)N2CC2CCCCC2)C(=N)N1CC(C)CC (stereo not given in full)
inactive: all assays above

CC[C@H](C)[C@H]1CN(CCCC[C@H]2CNC(=N)N2CC2CCCCC2)C(=N)N1CCc1cccc(C)c1
inactive: all assays above

CCCCCCCN1C(=N)NC[C@@H]1CCCCN1C[C@@H](CCC)N(CC(C)CC)C1=N (stereo not given in full)
inactive: all assays above
